ERAP1 inh – blocks human ERAP1 aminopeptidase activity | recombinant ERAP1, Leu-AMC fluorescence, 60 min | inhibition, % at 10.7 µM | hit rate 0.15% among 340,000 | AID 652197;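 active = mean replicate inhibition of at least 30%, or all replicates individually reaching that 30% level; inactive = mean below 30% and not every replicate reaching it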
PGC1a acetyl inh – lowers PGC1a acetylation signal in U2OS cells. AlphaScreen anti-acetyl-lysine; with virally co-expressed GCN5 acetyltransferase. inhibition, % at 15.6 µM. hit rate 0.17% among 350,000. AID 651687;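 active = every replicate shows inhibition of at least 40%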
ARNT-TACC3 inh – disruptors of human ARNT/TACC3 interaction; hit rate 0.66% among 390,000; AlphaScreen His-ARNT PAS-B/GST-TACC3 binding, luminescence; TACC3 fragment carries E629A point mutation; AID 623870; inhibition, % at 9.99 µM; Q9Y6A5;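 active = mean inhibition of replicates at least 50% and at least half of replicates each reaching 50%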
S100A4 inh HTS – S100A4-myosin IIA interaction inhibition; P26447; hit rate 0.14% among 360,000; S100A4/TAMRA-MyoIIA peptide fluorescence polarization; inhibition, % at 10.7 µM;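 active = mean inhibition of at least 70% across replicates, with every replicate also reaching that level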
Target sequence (P26447 whole entry, looked up): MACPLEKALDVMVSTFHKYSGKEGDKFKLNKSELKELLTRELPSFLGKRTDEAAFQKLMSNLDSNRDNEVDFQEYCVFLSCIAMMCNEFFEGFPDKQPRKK
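assay system = human S100A4 monomer with TAMRA-labelled myosin IIA peptide | also added = labelled myosin peptide probe, 5 nM | incubation = 5 min between mix addition and reading | control set = DMSO and TFP controls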
Casp6 inh – inhibitors of human caspase-6. P55212. purified caspase-6, Z-VEID-R110 cleavage fluorescence. inhibition, % at 12.5 µM. hit rate 0.53% among 350,000. AID 686996;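 active = mean inhibition across replicates at least about 35%, with every replicate also reaching that limit, limit read from the data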
Target sequence (P55212 24-179 limits assumed): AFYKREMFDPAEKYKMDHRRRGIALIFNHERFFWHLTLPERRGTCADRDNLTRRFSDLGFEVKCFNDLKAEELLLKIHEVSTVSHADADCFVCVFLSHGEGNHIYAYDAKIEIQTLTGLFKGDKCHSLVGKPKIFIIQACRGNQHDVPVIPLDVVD
Target sequence (P55212 194-293 limits assumed): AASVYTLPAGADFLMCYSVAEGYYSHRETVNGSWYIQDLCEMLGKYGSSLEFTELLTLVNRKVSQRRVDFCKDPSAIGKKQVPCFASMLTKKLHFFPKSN
rRNA inh HTS – inhibits bacterial ribosomal RNA function over humanized ribosomes | GFP signal change (wild-type ribosome), % (no concentration beside the values) | E. coli WT GFP vs humanized-ribosome RFP mutants, fluorescence, 24 h; active compounds read low; DMSO median 0, no signal -100 | hit rate 1.6% among 350,000 | AID 720706;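 active = significant combined selectivity score with lowered wild-type GFP, culture density cut under 30%, mutant RFP and density less affected; inactive = any of these conditions unmet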
A number is an active result. Only some compounds are listed: those with a hit (about 2.4% of all), similar ones and a draw of the others.

Results for Cn1cnc(S(=O)(=O)N2CC[C@@H]3[C@@H](CO)Nc4ccc(C#Cc5ccccc5F)cc4[C@@H]32)c1 ?
ERAP1 inh: inactive; PGC1a acetyl inh: inactive; S100A4 inh HTS: inactive; Casp6 inh: inactive; rRNA inh HTS: inactive

Results for N#C/C(=C\c1ccc(O)c(O)c1)C(=O)Nc1cccc2ncccc12 ?
ERAP1 inh: inactive; PGC1a acetyl inh: inactive; ARNT-TACC3 inh: inactive; S100A4 inh HTS: inactive; Casp6 inh: 58.3; rRNA inh HTS: inactive

What do the screens show for `O=c1nc2ccc(Cl)cn2c2ccc(S(=O)(=O)N3CCCCC3)cc12`?
ERAP1 inh: inactive; ARNT-TACC3 inh: inactive; S100A4 inh HTS: inactive; Casp6 inh: 92; rRNA inh HTS: inactive

What do the screens show for `Cc1ccccc1NC1=C(C(=O)c2ccccc2)N(C)S(=O)(=O)c2ccccc21`?
PGC1a acetyl inh: inactive; ARNT-TACC3 inh: inactive

How did O=C(CSc1nnc(SCC(=O)c2ccco2)s1)c1ccco1 do in these assays?
PGC1a acetyl inh: inactive; ARNT-TACC3 inh: inactive

How did C=CC1=C(C(=O)O)N2C(=O)[C@@H](NC(=O)/C(=N\O)c3csc(N)n3)[C@H]2SC1 (stereo in doubt) do in these assays?
ERAP1 inh: inactive; PGC1a acetyl inh: inactive; ARNT-TACC3 inh: 64.4; S100A4 inh HTS: inactive; Casp6 inh: 87.5

Results for COc1ccc2c3c(n(C)c2c1)[C@H](CO)N(C(=O)c1cnccn1)CC31CN(C)C1 ?
ERAP1 inh: inactive; PGC1a acetyl inh: inactive; S100A4 inh HTS: inactive; Casp6 inh: inactive; rRNA inh HTS: inactive

What do the screens show for `Cc1cc(Cl)ccc1OCCCC(=O)NN`?
ERAP1 inh: inactive; PGC1a acetyl inh: inactive; ARNT-TACC3 inh: inactive; S100A4 inh HTS: inactive; Casp6 inh: inactive; rRNA inh HTS: inactive

What do the screens show for `CC=Cc1ccc2n(c1=O)C[C@H]1[C@H](CO)[C@@H](C(=O)NCc3ccccc3)N(CCC(F)(F)F)[C@@H]21` (mixture of isomers)?
ERAP1 inh: inactive; PGC1a acetyl inh: inactive; ARNT-TACC3 inh: inactive; S100A4 inh HTS: inactive; Casp6 inh: inactive; rRNA inh HTS: inactive

Results for S=c1nc(-c2cccc(Cl)c2)[nH][nH]1 ?
ERAP1 inh: inactive; PGC1a acetyl inh: inactive; ARNT-TACC3 inh: inactive; S100A4 inh HTS: inactive; Casp6 inh: inactive; rRNA inh HTS: inactive

What do the screens show for `Cc1ccc(S(=O)(=O)N[C@H]2CC[C@@H](CCn3cc(C(C)C)nn3)O[C@@H]2CO)cc1`?
ERAP1 inh: inactive; PGC1a acetyl inh: inactive; ARNT-TACC3 inh: inactive; S100A4 inh HTS: inactive; Casp6 inh: inactive; rRNA inh HTS: inactive

What do the screens show for `COc1ccc(CNC(=S)Nc2ccc(F)c(Cl)c2)cc1OC`?
ERAP1 inh: inactive; PGC1a acetyl inh: inactive; ARNT-TACC3 inh: inactive; S100A4 inh HTS: inactive; Casp6 inh: inactive; rRNA inh HTS: -27.2

Results for Cc1c(CCC(=O)NCCCCCC(=O)O)c(=O)oc2cc3occ(-c4ccccc4)c3cc12 ?
ERAP1 inh: 35; PGC1a acetyl inh: inactive; ARNT-TACC3 inh: inactive; S100A4 inh HTS: inactive; Casp6 inh: inactive; rRNA inh HTS: inactive

What do the screens show for `CN(C)CC#Cc1ccc([C@H]2[C@H]3CN(C(=O)Cc4cccnc4)CC(=O)N3[C@H]2CO)cc1`?
rRNA inh HTS: inactive

What do the screens show for `Cc1noc(C)c1NC(=O)Nc1cccc2c1O[C@H](CN(C)C)[C@@H](C)CN([C@H](C)CO)C2=O`?
ERAP1 inh: inactive; PGC1a acetyl inh: inactive; ARNT-TACC3 inh: inactive; S100A4 inh HTS: inactive; Casp6 inh: inactive; rRNA inh HTS: inactive

How did COc1cccc(C2c3c(oc4ccccc4c3=O)C(=O)N2Cc2ccco2)c1 (stereo not drawn) do in these assays?
PGC1a acetyl inh: inactive; ARNT-TACC3 inh: 47; S100A4 inh HTS: inactive; Casp6 inh: inactive; rRNA inh HTS: inactive

Results for NC(=O)c1ccsc1NC(=O)c1ccc2c(c1)CCCC2 ?
ERAP1 inh: inactive; PGC1a acetyl inh: inactive; ARNT-TACC3 inh: inactive; S100A4 inh HTS: inactive; Casp6 inh: inactive; rRNA inh HTS: inactive

How did O=C(COC(=O)CC12CC3CC(CC(C3)C1)C2)Nc1cccnc1Cl do in these assays?
ERAP1 inh: inactive; PGC1a acetyl inh: inactive; ARNT-TACC3 inh: inactive; S100A4 inh HTS: inactive; Casp6 inh: inactive; rRNA inh HTS: -24.2

Results for COc1ccc(S(=O)(=O)N2CCOCC2)cc1NC(=O)COC(=O)c1ccc([N+](=O)[O-])s1 ?
PGC1a acetyl inh: inactive; ARNT-TACC3 inh: 30.1

What do the screens show for `CCCC#Cc1cnc2c(c1)C(=O)N([C@@H](C)CO)C[C@@H](C)[C@H](CN(C)Cc1ccncc1)O2`?
ERAP1 inh: inactive; PGC1a acetyl inh: inactive; S100A4 inh HTS: inactive; Casp6 inh: inactive; rRNA inh HTS: inactive

What do the screens show for `CNC[C@H]1Oc2c(NS(=O)(=O)c3ccccc3)cccc2C(=O)N([C@H](C)CO)C[C@H]1C`?
ERAP1 inh: inactive; PGC1a acetyl inh: inactive; ARNT-TACC3 inh: inactive; S100A4 inh HTS: inactive; Casp6 inh: inactive; rRNA inh HTS: inactive

How did O=c1ccc(-c2ccc(S(=O)(=O)NCc3cccc(Br)c3)s2)n[nH]1 do in these assays?
ERAP1 inh: inactive; PGC1a acetyl inh: inactive; ARNT-TACC3 inh: inactive; S100A4 inh HTS: inactive; Casp6 inh: inactive; rRNA inh HTS: inactive

Results for CO[C@@H]1CN(C)C(=O)c2ccc(NC(=O)Cc3ccccc3)cc2OC[C@@H](C)N(C)C[C@@H]1C ?
ERAP1 inh: inactive; PGC1a acetyl inh: inactive; ARNT-TACC3 inh: inactive; S100A4 inh HTS: inactive; Casp6 inh: inactive; rRNA inh HTS: inactive

How did CCSc1nc2c(cnn2-c2ccccc2)c(=O)n1N do in these assays?
ERAP1 inh: inactive; PGC1a acetyl inh: inactive; ARNT-TACC3 inh: inactive; S100A4 inh HTS: inactive; Casp6 inh: inactive; rRNA inh HTS: -17

How did O=C(CN1CCCCCC1)Nc1ccccc1Oc1ccccc1 do in these assays?
ERAP1 inh: inactive; PGC1a acetyl inh: inactive; ARNT-TACC3 inh: inactive; S100A4 inh HTS: inactive; Casp6 inh: inactive; rRNA inh HTS: -41.3

How did Cc1cc2c(cc1S(=O)(=O)N1CCN(c3cccc(C)c3C)CC1)OCCN2C do in these assays?
ERAP1 inh: inactive; PGC1a acetyl inh: inactive; ARNT-TACC3 inh: inactive; S100A4 inh HTS: 152.6; Casp6 inh: inactive; rRNA inh HTS: inactive

Results for COc1ccc(-c2nnc(NC(=O)C3=COCCO3)o2)cc1 ?
ERAP1 inh: inactive; ARNT-TACC3 inh: 46; S100A4 inh HTS: inactive; Casp6 inh: inactive; rRNA inh HTS: inactive

How did CC(NC(=O)c1ccccc1F)c1nnc(SCC(=O)Nc2nnc(C3CC3)s2)n1C (stereo not drawn) do in these assays?
ERAP1 inh: inactive; ARNT-TACC3 inh: inactive; S100A4 inh HTS: 93.3; Casp6 inh: inactive; rRNA inh HTS: inactive

Results for COc1ccc(CCNc2nc(-c3ccncc3)cs2)cc1OC ?
PGC1a acetyl inh: inactive; ARNT-TACC3 inh: inactive; S100A4 inh HTS: inactive; Casp6 inh: inactive; rRNA inh HTS: -27

How did OCCCc1cn(-c2ccccc2)c2ccccc12 do in these assays?
ERAP1 inh: inactive; ARNT-TACC3 inh: inactive; S100A4 inh HTS: inactive; Casp6 inh: inactive; rRNA inh HTS: -39.3

Results for CC(NC(=O)C=Cc1ccco1)C(=O)NC(Cc1ccccc1)C(N)=O (stereo not drawn) ?
ERAP1 inh: inactive; S100A4 inh HTS: inactive; Casp6 inh: 46.1

Bioassay records from PubChem BioAssay.
